# In ChEMBL document CHEMBL2375226, “Bivalent angiotensin II suppresses oxidative stress-induced hyper-responsiveness of angiotensin II receptor type I” (Eur J Med Chem, 2013):
# Activity calls are given as the source filed them. No cut-off for these calls is given here.
# Assays:
# HEK293 [1] = experiment: Stimulation of EGFP-tagged rat AT1 receptor expressed in HEK cells assessed as increase in intracellular calcium level at 5 nM after 3 mins under H2O2-induced oxidative stress condition by fluorimetric assay
# HEK293 [2] = experiment: Stimulation of EGFP-tagged rat AT1 receptor expressed in HEK cells assessed as change in cluster density value at 2.5 nM under non-oxidative condition by image correlation spectroscopic analysis relative to control; format: cell-based
# Summary of the method: (§1)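 HEK cells expressing EGFP-tagged AT₁R were plated at 1.5 × 10⁵ cells per glass-bottom dish. Where stated, cells were pre-treated with H₂O₂ for 3 h. Cell surfaces were imaged before and after 5 nM monovalent Ang II (or a 5 nM total 1:1 mixture) or 2.5 nM bivalent peptide. Imaging used a 488 nm laser and a 60× oil objective. Image correlation spectroscopy gave mean fluorescence intensity, cluster density and degree of aggregation versus unstimulated baseline.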
# HEK293 [3] = experiment: Stimulation of EGFP-tagged rat AT1 receptor expressed in HEK cells assessed as decrease in cluster density value at 2.5 nM under H2O2-induced oxidative stress condition by image correlation spectroscopic analysis; format: cell-based
# Summary of the method: as §1
# HEK293 [4] = experiment: Stimulation of EGFP-tagged rat AT1 receptor expressed in HEK cells assessed as increase in degree of aggregation at 2.5 nM under non-oxidative condition by image correlation spectroscopic analysis; format: cell-based
# Summary of the method: as §1
# HEK293 [5] = experiment: Stimulation of EGFP-tagged rat AT1 receptor expressed in HEK cells assessed as increase in degree of aggregation at 2.5 nM under H2O2-induced oxidative stress condition by image correlation spectroscopic analysis; format: cell-based
# Summary of the method: as §1
# HEK293 [6] = experiment: Stimulation of EGFP-tagged rat AT1 receptor expressed in HEK cells assessed as increase in degree of aggregation at 5 nM under non-oxidative condition by image correlation spectroscopic analysis; format: cell-based
# Summary of the method: as §1
# HEK293 [7] = experiment: Stimulation of EGFP-tagged rat AT1 receptor expressed in HEK cells assessed as increase in cluster density value at 5 nM under non-oxidative condition by image correlation spectroscopic analysis relative to control; format: cell-based
# Summary of the method: as §1
# HEK293 [8] = experiment: Stimulation of EGFP-tagged rat AT1 receptor expressed in HEK cells assessed as increase in mean fluorescence intensity at 5 nM under non-oxidative condition by image correlation spectroscopic analysis relative to control; format: cell-based
# Summary of the method: as §1
# HEK293 [9] = experiment: Stimulation of EGFP-tagged rat AT1 receptor expressed in HEK cells assessed as increase in cluster density value at 5 nM under H2O2-induced oxidative stress condition by image correlation spectroscopic analysis; format: cell-based
# Summary of the method: as §1
# HEK293 [10] = experiment: Stimulation of EGFP-tagged rat AT1 receptor expressed in HEK cells assessed as increase in degree of aggregation at 5 nM under H2O2-induced oxidative stress condition by image correlation spectroscopic analysis; format: cell-based
# Summary of the method: as §1
# HEK293 [11] = experiment: Stimulation of EGFP-tagged rat AT1 receptor expressed in HEK cells assessed as increase in mean fluorescence intensity at 5 nM under H2O2-induced oxidative stress condition by image correlation spectroscopic analysis relative to control; format: cell-based
# Summary of the method: as §1
# HEK293 [12] = experiment: Stimulation of EGFP-tagged rat AT1 receptor expressed in HEK cells assessed as increase in intracellular calcium level at 5 nM after 3 mins under H2O2-induced oxidative stress condition by fluorimetric assay; format: cell-based
# Summary of the method: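 Before the Indo1-AM [Ca²⁺]i assay, AT₁R-HEK cells were exposed to H₂O₂ for 3 h to impose oxidative stress. They were then stimulated with 5 nM peptide, based on Ang II equivalents. Ratiometric emission at 405/490 nm (ex 338 nm) was monitored for 3 min after ligand addition. Ca²⁺ was derived by Kd-based calibration against EGTA and ionomycin ratios.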
# HEK293 [13] = experiment: Stimulation of EGFP-tagged rat AT1 receptor expressed in HEK cells assessed as increase in intracellular calcium level at 10 nM after 3 mins by fluorimetric assay
smiles,measurement,setting,value
CC[C@H](C)[C@H](NC(=O)[C@H](Cc1ccc(O)cc1)NC(=O)[C@@H](NC(=O)[C@H](CCCNC(=N)N)NC(=O)[C@H](CC(=O)O)NC(=O)CCCCCNc1c(N[C@@H](CC(=O)O)C(=O)N[C@@H](CCCNC(=N)N)C(=O)N[C@H](C(=O)N[C@@H](Cc2ccc(O)cc2)C(=O)N[C@H](C(=O)N[C@@H](Cc2cnc[nH]2)C(=O)N2CCC[C@H]2C(=O)N[C@@H](Cc2ccccc2)C(=O)O)[C@@H](C)CC)C(C)C)c(=O)c1=O)C(C)C)C(=O)N[C@@H](Cc1cnc[nH]1)C(=O)N1CCC[C@H]1C(=O)N[C@@H](Cc1ccccc1)C(=O)O,Activity,HEK293 [1],Active
same,Activity,HEK293 [2],inactive
same,Activity,HEK293 [3],inactive
same,Activity,HEK293 [4],Active
same,Activity,HEK293 [5],Active
CC[C@H](C)[C@H](NC(=O)[C@H](Cc1ccc(O)cc1)NC(=O)[C@@H](NC(=O)[C@H](CCCNC(=N)N)NC(=O)[C@@H](N)CC(=O)O)C(C)C)C(=O)N[C@@H](Cc1cnc[nH]1)C(=O)N1CCC[C@H]1C(=O)N[C@@H](Cc1ccccc1)C(=O)O,Activity,HEK293 [6],inactive
same,Activity,HEK293 [7],Active
same,Activity,HEK293 [8],Active
same,Activity,HEK293 [9],Active
same,Activity,HEK293 [10],Active
same,Activity,HEK293 [11],Active
same,Activity,HEK293 [12],Active
CC[C@H](C)[C@H](NC(=O)[C@H](Cc1ccc(O)cc1)NC(=O)[C@@H](NC(=O)[C@H](CCCNC(=N)N)NC(=O)[C@H](CC(=O)O)NC(=O)CCCCCNc1c(OC)c(=O)c1=O)C(C)C)C(=O)N[C@@H](Cc1cnc[nH]1)C(=O)N1CCC[C@H]1C(=O)N[C@@H](Cc1ccccc1)C(=O)O,Activity,HEK293 [13],Active
